# Screens deposited in PubChem by several laboratories.
# FLuc stim CS – affects firefly luciferase, flagging false hits in luciferase stimulation screens | P08659 | ATPlite luciferase biochemical, luminescence, 10 min; 0 = ATP-free wells, 1 = DMSO control | activation factor at 10 µM | 200,000 tested, under 10 active;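 active = luciferase activation factor, scaled between plate controls, of at least 2 with compound at 10 µM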
# Target sequence (P08659 whole entry, looked up): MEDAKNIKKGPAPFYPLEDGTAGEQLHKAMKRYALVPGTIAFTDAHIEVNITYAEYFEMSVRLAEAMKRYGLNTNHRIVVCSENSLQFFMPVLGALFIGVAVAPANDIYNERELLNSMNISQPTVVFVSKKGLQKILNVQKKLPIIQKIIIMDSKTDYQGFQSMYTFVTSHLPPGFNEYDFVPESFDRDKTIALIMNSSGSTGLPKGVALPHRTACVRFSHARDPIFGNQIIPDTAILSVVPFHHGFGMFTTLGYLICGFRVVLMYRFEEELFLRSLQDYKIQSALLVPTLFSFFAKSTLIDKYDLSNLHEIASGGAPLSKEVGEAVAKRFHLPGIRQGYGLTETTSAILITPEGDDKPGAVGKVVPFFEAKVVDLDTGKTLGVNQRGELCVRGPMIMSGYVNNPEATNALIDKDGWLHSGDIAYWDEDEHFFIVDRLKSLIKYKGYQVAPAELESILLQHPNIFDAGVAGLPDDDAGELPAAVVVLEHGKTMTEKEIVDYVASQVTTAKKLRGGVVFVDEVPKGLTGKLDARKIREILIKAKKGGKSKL
#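 assay system = Luciferase/luciferin detection reagent, cell-free biochemical luciferase assay | also added = ATP substrate | times = 10 min post-reagent at room temperature | measured by = luminescence from luciferase reaction | measure = luciferase activation, seen as luminescence increase over controls | benchmarks = low control with PBS replacing ATP, high control enzyme plus ATP without compound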
# PKD1 kinase inh – PKD1 (human) kinase inhibition; AID 797; Q15139; inhibition, % (concentration not given with the values); 200,000 compounds, 0.056% hits; PKD1 kinase fluorescence polarization assay; in the data active = inhibition above about 50%
# C8 TRAIL sens – sensitizes caspase-8 expressing cells to TRAIL; NB7+C8 cells + TRAIL, ATPlite viability luminescence; inhibition (viability loss, TRAIL sensitization), % at 10 µM; 360,000 compounds, 1% hits;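 active = compounds causing at least 50% loss of cell viability in the single-dose screen, relative to plate controls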
# FLuc inhib CS – inhibits firefly luciferase, flagging false hits in luciferase inhibition screens; P08659; ATPLite firefly luciferase biochemical luminescence, 10 min; inhibition, % at 10 µM; 200,000 compounds, 1.5% hits; AID 1006;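 active = inhibition above about 50% when tested at 10 µM, limit read from the data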
# PPC-1+TRAIL kill – kills PPC-1 cancer cells in the presence of TRAIL | PPC-1 cells + TRAIL, ATPLite viability luminescence | cell killing (% activity), % at 4 µM or 5 µM | 220,000 compounds, 0.41% hits | AID 1443;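 active = cell killing above 50% in the first pass at 4 µM, then a duplicate retest at 5 µM averaging 50% or more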;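 also: plate controls were cells with TRAIL plus DMSO for no effect and medium-only wells lacking cells for full effect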
# Wee1 degr inh – blocks degradation of human Wee1 kinase; P30291; HeLa Luc-Wee1K328M stability, luciferase luminescence; 100% = proteasome inhibitor MG132 effect; reporter increase, % at 5 µM; 220,000 compounds, 1.2% hits; AID 1321;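 active = activation above the mean of all tested compounds plus 3 SD, set per screening run, cut at about 8.8% in these data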;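 also: cells exposed to compound for 20 h before luminescence read; 0% = DMSO alone and 100% = MG132 at 30 µM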
# PPC-1 tox – PPC-1 cell cytotoxicity | 1,200 compounds, 50% hits | shares compounds with PPC-1+TRAIL kill | PPC-1 viability, ATPlite luminescence, overnight | cytotoxicity, % at 5 µM;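 active = reconfirmed compounds whose average cytotoxicity reaches 50% or more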;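 also: 0% = DMSO-treated cells and 100% = wells holding medium but no cells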
# The depositor's hits bear a star; . = not tested or not shown. In the library only some 2.2% were active in any assay of this set; here they are far more common.
SMILES,FLuc stim CS,PKD1 kinase inh,C8 TRAIL sens,FLuc inhib CS,PPC-1+TRAIL kill,Wee1 degr inh,PPC-1 tox
Cc1ccc(-c2cnc3cc(C)nn3c2)cc1,0.1,3,68*,91*,56*,3,56*
Oc1ccc(/C=C/c2ccc3ccccc3n2)cc1,0.1,3,72*,86*,56*,-5,56*
CCC(=O)Nc1nonc1-c1nc2ccccc2n1CC(C)C,1.1,-5,12,-7,-8,3,-13
Cc1cccc(C(=O)OCC(=O)Nc2ccccc2C(=O)NC2CC2)c1,.,.,10,.,.,.,.
FC(F)(F)c1cccc(CNC2c3ccccc3-c3ccccc32)c1,.,.,4,.,.,.,.
CN(C(=O)c1cccc(NC(=O)Cc2cccc([N+](=O)[O-])c2)c1)C1CCCC1,.,.,4,.,.,.,.
CC(C)(C)c1ccc(-c2nnc(N)s2)cc1,0.1,-4,71*,87*,47,2,48
CC(C)(C)c1ccc(C(=O)/C=C2\NC(=O)CS2)cc1,0.1,2,85*,89*,56*,2,57*
COc1ccc(S(=O)(=O)N(C)CC(=O)N2CCC(C(N)=O)CC2)cc1,1.1,2,-10,-7,6,4,12
Cc1ccc(Sc2ccc(NC(=O)CCl)cc2)cc1C,1,-5,27,-3,6,4,.
CCN(CC)S(=O)(=O)c1ccc2nc(NC(=O)c3cccs3)sc2c1,0.9,-6,24,11,7,0,.
CCOC(=O)COc1ccc2c3c(c(=O)oc2c1C)CCC3,1,7,1,0,8,-1,14
O=C1CC(c2ccc3c(c2)OCCO3)Oc2ccccc21 (stereo not given),.,.,2,.,.,.,.
O=C1NC[C@@H](Cc2cccc3ccccc23)N(CCc2cccc(F)c2)C1=O,.,.,-10,.,.,.,.
Cc1cccc(-n2cccc2)c1C#N,1.1,-5,-3,-11,18,1,9
COCCn1c(-c2ccc(Br)cc2)csc1=Nc1cccnc1,1.1,-8,7,-6,3,-2,6
CCOc1ccc(-c2ccc(SCC(=O)NCC3CCCO3)nn2)cc1 (stereo not given),0.3,2,52*,72*,26,3,35
Brc1ccc(-c2nc(N/N=C/c3cccnc3)c3ccccc3n2)cc1,0,-7,91*,96*,88*,3,87*
C(=N\Nc1nc2ccccc2[nH]1)/c1ccccn1,0,1,91*,96*,79*,-4,80*
O=C(CSc1ncn[nH]1)Nc1nc(-c2ccccc2)cs1,1,-15,-7,1,1,0,-4
O=C(CN1C(=O)c2cccnc2Oc2ccc(Cl)cc21)N1CCOCC1,.,.,-8,.,.,.,.
CC(C)c1ccc2[nH]c(O)c(N=NC(=O)c3cccc(S(=O)(=O)Nc4ccc(Cl)cc4)c3)c2c1,1,4,20,0,5,3,.
Brc1ccc(-c2nnc(-c3ccccc3Br)o2)cc1,0.5,-2,39,46,29,-2,.
COc1ccc(S(=O)(=O)N(CC(=O)NN=C2CCN(C)CC2)c2cc(Cl)ccc2OC)cc1OC,.,.,-14,.,.,.,.
Fc1ccccc1-c1ccc(/C=N/Nc2nc3ccccc3[nH]2)o1,0.1,-4,79*,93*,80*,3,78*
SMILES,FLuc stim CS,PKD1 kinase inh,C8 TRAIL sens,FLuc inhib CS,PPC-1+TRAIL kill,Wee1 degr inh,PPC-1 tox
COCCNC(=O)c1ccc2c3n(nc2c1)-c1ccccc1CO3,.,.,58*,.,50*,.,55*
Cc1c(C(=O)OCc2nc3ccsc3c(=O)[nH]2)oc2ccccc12,.,.,4,.,.,.,.
CCCCOc1c(Br)cc(CNCCCN2CCOCC2)cc1OC,.,.,8,.,.,.,.
CCOC(=O)C1=C2N(C)c3ccccc3N2CCC1=O,1.1,-8,-4,-5,3,0,8
COc1cccc(CNC(=O)CN2C(=O)COc3ccc(S(=O)(=O)N4CCOCC4)cc32)c1,.,.,-2,.,.,.,.
C/C(=N\NC(=O)c1ccc2c(c1)OCCO2)c1ccccc1,.,.,48,.,65*,-1,64*
CC(C)CN1CCC(Oc2cccc(C(=O)NCCc3ccccc3)c2)CC1,.,.,-2,.,.,.,.
O=C(NC1CCCCC1)C(c1ccccc1)N(Cc1ccc2c(c1)OCO2)C(=O)c1cnsn1 (stereo not given),1,0,15,-4,1,-1,8
C=CCOC(=O)C1=C(C)NC(SCC(N)=O)=C(C#N)C1c1cccs1 (stereo not given),1.1,-12,9,-6,29,-2,.
CCc1ccc(S(=O)(=O)/N=C2\C=C(Nc3cccc(C(=O)O)c3)C(=O)c3ccccc32)cc1,.,.,17,.,.,.,.
Cc1cccc(C)c1N(CC(=O)NC1CCCCC1)C(=O)c1csnn1,.,.,-2,.,.,.,.
O=C(COC(=O)CNC(=O)c1ccc([N+](=O)[O-])o1)Nc1ncc(C(F)(F)F)cc1Cl,.,.,6,.,.,.,.
COc1ccc2[nH]cc(C(=O)CN3CC(C)CC(C)C3)c2c1 (stereo not given),.,.,-15,.,.,.,.
Cc1cccc(N=C2NN=C(c3ccc4c(c3)OCCO4)CS2)c1,0.2,0,29,81*,36,2,33
CCOC(=O)c1cc(NC(=O)Nc2ccccc2Cl)c(C)nc1C,1.1,2,-7,-6,7,0,.
Nc1ncc(-n2cncn2)c(-c2ccc(Cl)cc2)n1,1.1,5,-6,-6,25,0,.
Cc1ccc(-c2nnc(SCC(=O)Nc3ccccc3F)o2)cc1,1,-10,72*,-2,76*,-4,70*
Cc1c(Br)cnn1C(C)C(=O)N1CCN(c2ccccc2F)CC1 (stereo not given),.,.,3,.,.,.,.
CC(C)N(C(=O)CSc1nnc(C2CC2)n1C1CC1)c1ccccc1,.,.,5,.,.,.,.
CCCN1C(=O)/C(=C2\SC(N3CCCCC3)=NC2=O)c2ccccc21,0.3,-4,43,71*,31,0,16
COc1ccc(C(=O)Nc2ccccc2C(=O)N/N=C/c2ccncc2)cc1OC,.,.,94*,.,96*,-3,96*
Cc1ccc2nc(-c3sc4nc(C)ccc4c3N)[nH]c2c1,0.4,4,54*,62*,32,1,24
COc1ccc(CSC2=NCCN2)cc1Br,.,.,-1,.,.,.,.
COc1ccc(CC2(CO)CCN(Cc3ccc(NC(C)=O)cc3)CC2)cc1,1,-8,-2,-4,12,-2,.
Cc1cc(SCC(=O)OC(C)C(=O)N(C)c2ccccc2)nc2ccccc12 (stereo not given),.,.,3,.,.,.,.
CCN(CC)S(=O)(=O)c1cccc(NC(=O)c2cccc(S(=O)(=O)N3CCCC3)c2)c1,.,.,-3,.,.,.,.
